From PubChem
In the library only some 2.5% were active in any assay of this set; here they are far more common.
m5-HT2A agonist – mouse HTR2A agonism via beta-arrestin recruitment; AID 624169; CHO-K1 mHTR2A beta-arrestin complementation, luminescence; percent of 30 µM serotonin response; actives 0.66% (n = 360,000); P35363; activation, % at 7.6 µM;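 active = activation above a run cutoff, the mean activation of all tested compounds plus 3 SD, cut at about 14% in these data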;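 note: 0% = plate median of compound wells and 100% = 30 µM serotonin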
Target sequence (P35363 whole entry, looked up): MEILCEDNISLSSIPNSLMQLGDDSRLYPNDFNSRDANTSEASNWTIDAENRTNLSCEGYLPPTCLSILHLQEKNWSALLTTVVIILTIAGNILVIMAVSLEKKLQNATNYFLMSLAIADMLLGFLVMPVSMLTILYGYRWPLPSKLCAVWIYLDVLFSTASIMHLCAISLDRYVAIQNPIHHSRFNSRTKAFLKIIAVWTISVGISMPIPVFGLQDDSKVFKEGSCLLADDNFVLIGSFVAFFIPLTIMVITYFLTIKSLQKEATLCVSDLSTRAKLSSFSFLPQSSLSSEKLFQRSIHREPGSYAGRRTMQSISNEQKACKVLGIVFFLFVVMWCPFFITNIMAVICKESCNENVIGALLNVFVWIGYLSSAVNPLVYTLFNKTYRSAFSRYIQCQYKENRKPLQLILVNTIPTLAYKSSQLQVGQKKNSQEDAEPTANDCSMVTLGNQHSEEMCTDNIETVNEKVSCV
dFosB act – mouse delta FosB homodimer activation | P13346 | purified delta FosB, TAMRA-CDK5 oligo fluorescence polarization; percent of positive-control signal above neutral wells | activation, % at 25 µM | actives 0.99% (n = 340,000) | AID 493131;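 active = mean activation above about 17%, with every replicate also reaching it, limit read from the data, passing the limit was not always enough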
IMP-1 inh – inhibitors of Pseudomonas aeruginosa IMP-1 metallo-beta-lactamase | actives 0.45% (n = 290,000) | purified IMP-1, nitrocefin hydrolysis, epi-absorbance fluorescence | inhibition, % at 5.6 µM;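 active = inhibition above the mean plus 3 SD of all compounds in the same screening run, cut at about 4.5% in these data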;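 note: 0% = IMP-1 with DMSO and 100% = DMSO wells lacking enzyme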
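system = purified recombinant IMP-1 beta-lactamase | amount = 0.2 nM IMP-1, as dispensed | medium = HEPES buffer pH 7.1 with ZnSO4 and Brij 35 | times = 25 °C, 15 min preincubation, 25 min reaction | detection = plate fluorescence quenching by hydrolysis product, ex 480/em 530 nm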
VIM-2 inh – blocks Pseudomonas aeruginosa VIM-2 metallo-beta-lactamase | purified VIM-2, nitrocefin hydrolysis, epi-absorbance fluorescence | inhibition, % at 5.6 µM | actives 0.89% (n = 290,000);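 active = inhibition above the mean of all tested compounds plus 3 SD, cutoff set per screening run, cut at about 7.5% in these data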;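 note: red hydrolysis product quenches plate fluorescence so inhibitors raise well fluorescence; 0% = enzyme with DMSO and 100% = DMSO without enzyme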
MOR ag counter – counter-screen for mouse HTR2A agonists: human mu opioid receptor agonists; shares compounds with m5-HT2A agonist; U2OS OPRM1 beta-arrestin PathHunter, luminescence; DMSO 0%, DAMGO 9.3 µM 100%; activation, % at 9.3 µM; AID 624380; actives 5.3% (n = 2,300);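 active = mean activation above the mean of DMSO-only wells plus 3 SD, cut at about 0.5% in these data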
HTR2A ag conf – confirmation of mouse HTR2A serotonin receptor agonists; actives 19% (n = 2,300); activation, % at 7.6 µM; CHO-K1 PathHunter beta-arrestin recruitment, luminescence; DMSO 0%, 30 µM serotonin 100%; AID 624381; shares compounds with m5-HT2A agonist;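 active = mean activation across triplicates above the hit threshold derived in the original primary screen, cut at about 15% in these data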
Numbers without * were called inactive.

`COc1cc(NC(=O)c2ccco2)c(OC)cc1NC(=O)Nc1ccc(Cl)cc1` gave m5-HT2A agonist 14.7*, dFosB act 14.3, IMP-1 inh -3.2, VIM-2 inh -3.5, MOR ag counter -0.3 and HTR2A ag conf -2.1.
CN1CCc2cc(O)c(O)cc2C(c2ccccc2)C1 (stereo not drawn) was read as m5-HT2A agonist 16.6*, dFosB act 3.7, MOR ag counter 0.0 and HTR2A ag conf 78.5*.
O=C(CN1C(=O)C2CC=CCC2C1=O)Nc1nc2ccccc2s1 (stereo not drawn) was read as m5-HT2A agonist 15.5*, dFosB act -5.1, IMP-1 inh -0.3, VIM-2 inh 1.0, MOR ag counter -0.6 and HTR2A ag conf -2.0.
`O=S1(=O)CCN(Cc2ccncc2)CC1` gave m5-HT2A agonist 3.4.
Screening COc1ccc(Cn2c(C)nc3c(c2=O)c2nc4ccccc4nc2n3Cc2ccco2)cc1 returned m5-HT2A agonist 2.1 and dFosB act -14.6.
`CCCCc1cn([C@@H](CCCCNC(=O)OC(C)(C)C)C(=O)N2CCN(C(=O)OC(C)(C)C)CC2)nn1` gave m5-HT2A agonist 15.7*, dFosB act -1.0, IMP-1 inh -1.7, VIM-2 inh -1.2, MOR ag counter -0.5 and HTR2A ag conf -1.1.
For O=C(COc1ccc(Cl)cc1)NCCS(=O)(=O)N1CCN(c2ccccc2F)CC1 the results were m5-HT2A agonist 16.2*, dFosB act -3.6, IMP-1 inh -1.5, VIM-2 inh -5.0, MOR ag counter -0.2 and HTR2A ag conf 1.8.
For CCN(Cc1ccccc1)C(=O)C(=O)c1cn(CC(=O)N2CCCC2)c2ccccc12 the results were m5-HT2A agonist 15.6*, dFosB act -12.2, IMP-1 inh -2.5, VIM-2 inh -0.2, MOR ag counter -0.7 and HTR2A ag conf -3.5.
`Cc1cc(C)cc(N(C(C)C(=O)NCc2ccc3c(c2)OCO3)S(C)(=O)=O)c1` (stereo not drawn) gave m5-HT2A agonist 8.9, dFosB act -8.7, IMP-1 inh -1.6 and VIM-2 inh -1.5.
CCOC(=O)c1c(S(=O)(=O)NCCCc2ccco2)c(C)n(C)c1C was read as m5-HT2A agonist 4.2, dFosB act -9.5, IMP-1 inh -2.2 and VIM-2 inh -1.9.
For COc1ccc(NC(=O)CCNS(=O)(=O)c2ccc3[nH]c(=O)oc3c2)cc1Cl the results were m5-HT2A agonist 21.6*, dFosB act -0.9, IMP-1 inh -2.5, VIM-2 inh -1.9, MOR ag counter -0.3 and HTR2A ag conf 3.1.
CCn1ccc(-c2ccccc2)c(C#N)c1=O was read as m5-HT2A agonist 7.0, dFosB act 0.4, IMP-1 inh -1.1 and VIM-2 inh -0.2.
Cn1cnnc1SCC(=O)Nc1sc2c(c1C(N)=O)CCC2 was read as m5-HT2A agonist 0.1, dFosB act -9.4, IMP-1 inh 1.3 and VIM-2 inh 1.2.
Screening CC(=O)Nc1ccc(CN2CCN(CC(C)C)C(CCO)C2)cc1 (stereo not drawn) returned m5-HT2A agonist 14.4*, dFosB act -9.2, IMP-1 inh -3.2, VIM-2 inh -0.8, MOR ag counter -0.5 and HTR2A ag conf -3.7.
For Cc1ccc(/C=C/c2ccc(N(C)C)cc2)[n+](C)c1 the results were m5-HT2A agonist 2.4, dFosB act 9.6, IMP-1 inh -2.8 and VIM-2 inh -2.6.
`NC1=NC(c2cccc(O)c2)n2c(nc3ccccc32)N1` (stereo not drawn) gave m5-HT2A agonist -1.8, dFosB act 0.2, IMP-1 inh -4.3 and VIM-2 inh -0.2.
For Cc1ccc(C)c(NC(=O)CCN2CCOCC2)c1 the results were m5-HT2A agonist 19.7*, dFosB act -3.8, IMP-1 inh -0.5, VIM-2 inh 0.5, MOR ag counter -0.3 and HTR2A ag conf -0.1.
O=C(c1ccco1)N1CCN(Cc2ccc(Cl)cc2)CC1 was read as m5-HT2A agonist 21.1*, dFosB act 0.9, IMP-1 inh -2.9, VIM-2 inh -2.3, MOR ag counter -0.3 and HTR2A ag conf 88.4*.
Screening CC(C)C(NC(=O)/C(=C\c1ccco1)NC(=O)c1ccco1)C(=O)O (stereo not drawn) returned m5-HT2A agonist 19.1*, dFosB act -3.2, IMP-1 inh -6.6, VIM-2 inh -2.0, MOR ag counter -0.7 and HTR2A ag conf -4.4.
Screening COc1cc(CN2CCN(c3ccccc3F)CC2)cc(OC)c1O returned m5-HT2A agonist 16.0*, dFosB act -8.7, IMP-1 inh -2.2, VIM-2 inh -1.6, MOR ag counter -0.5 and HTR2A ag conf 30.5*.
Screening COc1ccc(CCNC(=O)C(NS(=O)(=O)c2ccc3c(c2)CCN3C(C)=O)C(C)C)cc1OC (stereo not drawn) returned IMP-1 inh -1.5 and VIM-2 inh -1.6.
`COC(=O)NCCc1cc(OC)c(OC)cc1S(=O)(=O)N1CC(=O)Nc2ccccc21` gave m5-HT2A agonist 15.1*, dFosB act -6.4, IMP-1 inh 0.3, VIM-2 inh -2.4, MOR ag counter -0.5 and HTR2A ag conf -0.8.
`COc1ccc2c(c1)Cc1sc(NC(=O)c3ccco3)nc1-2` gave m5-HT2A agonist 8.2, dFosB act -9.7, IMP-1 inh -1.8 and VIM-2 inh -2.0.
For COc1cccc(-c2nc(CN3CCN(C(=O)c4ccco4)CC3)c(C)o2)c1OC the results were m5-HT2A agonist 14.8*, MOR ag counter -0.7 and HTR2A ag conf 42.9*.
Screening CN(C)S(=O)(=O)c1cccc(NC(=S)N/N=C/c2ccco2)c1 returned m5-HT2A agonist 4.5, dFosB act -4.6, IMP-1 inh -2.7 and VIM-2 inh 0.8.
`CCOC(=O)c1c(-c2ccccc2)csc1NC(=O)c1cccc(N2C(=O)CCC2=O)c1` gave m5-HT2A agonist 3.9, dFosB act 2.4, IMP-1 inh -1.9 and VIM-2 inh -1.9.
For CCOc1cc(N2CCOCC2)c(OCC)cc1NC(=O)CN1C(=O)NC2(CCCCCCC2)C1=O the results were m5-HT2A agonist 4.7, dFosB act -1.6, IMP-1 inh -1.2 and VIM-2 inh -3.5.
`COC(=O)Cc1c(C)c2ccc(OCC(=O)N3CCCC(C)C3)c(C)c2oc1=O` (stereo not drawn) gave m5-HT2A agonist 15.1*, dFosB act -14.3, IMP-1 inh -0.9, VIM-2 inh -0.6, MOR ag counter -0.6 and HTR2A ag conf 4.6.
COc1cc(C)nc(NS(=O)(=O)c2ccccc2Cl)n1 was read as m5-HT2A agonist 30.7*, dFosB act -15.7, IMP-1 inh -0.7, VIM-2 inh 1.2, MOR ag counter -0.5 and HTR2A ag conf -1.5.
Screening CCCCCC(=O)N1C[C@H](n2cc(-c3ccc(F)cc3)nn2)[C@@H](O)C[C@@H]1c1ccc(C)cc1 returned m5-HT2A agonist 23.2*, MOR ag counter 0.2 and HTR2A ag conf -0.2.
